Results from different studies.
Each line is one published result; the experiments were not run side by side.
CNR1: Cannabinoid receptor 1 (CNR1, Homo sapiens, UniProt P21554)
OPRK1: Kappa-type opioid receptor (OPRK1, Homo sapiens, UniProt P41145)
PFF0160c: Dihydroorotate dehydrogenase (quinone), mitochondrial (PFF0160c, Plasmodium falciparum, UniProt Q08210)

CCCCCn1c(O)c(N=NC(=O)c2ccccc2)c2ccccc21  Ki (CNR1; ligand displacement, radioligand; cell membranes): 1560 nM
COc1ccc(C(=O)N[C@H]2CC[C@@]3(O)[C@H]4Cc5ccc(O)c6c5[C@@]3(CCN4CC3CC3)[C@H]2O6)s1  Ki (OPRK1; ligand displacement, radioligand; cell membranes): 1.69 nM
CCn1cc(C2CC2)c2c(Cc3ccc(C(F)(F)F)c(F)c3)n(C)nc2c1=O  IC50 (PFF0160c; enzyme activity, inhibitor): 12.6 nM
CNC(=O)c1ccc(-c2cnn3ccc(C(=O)N(C)c4ccc(Cl)c(C(=O)O)c4)cc23)cc1  IC50 (Serine/threonine-protein kinase WNK1 (WNK1, Homo sapiens, UniProt Q9H4A3); enzyme activity, inhibitor): > 30000 nM
O=C(N=Nc1c(O)n(CCCCCF)c2ccccc12)c1ccccc1  Ki (CNR1; ligand displacement, radioligand; cell membranes): 2240 nM
N#Cc1ccc(C(=O)N[C@H]2CC[C@@]3(O)[C@H]4Cc5ccc(O)c6c5[C@@]3(CCN4CC3CC3)[C@H]2O6)s1  Ki (OPRK1; ligand displacement, radioligand; cell membranes): 3.61 nM
Cn1nc2c(=O)n(C3CC3)cnc2c1[C@@](O)(c1cnc(C(F)(F)F)c(Cl)c1)C(F)(F)F  IC50 (PFF0160c; enzyme activity, inhibitor): 5010 nM
CCCCCCn1c(O)c(N=NC(=O)c2ccccc2)c2ccccc21  Ki (CNR1; ligand displacement, radioligand; cell membranes): 1150 nM
Cc1ccc(C(=O)N[C@H]2CC[C@@]3(O)[C@H]4Cc5ccc(O)c6c5[C@@]3(CCN4CC3CC3)[C@H]2O6)s1  Ki (OPRK1; ligand displacement, radioligand; cell membranes): 1.67 nM
Cn1nc2c(=O)n(C3CC3)ncc2c1[C@](O)(c1ccc(C(F)(F)F)c(Cl)c1)C(F)(F)F  IC50 (PFF0160c; enzyme activity, inhibitor): 7.94 nM
COC(=O)[C@@H](NC(=O)c1nn(Cc2ccc(F)cc2)c2ccccc12)C(C)C  EC50 (CNR1; β-arrestin recruitment, agonist): 20 nM
O=C(N[C@H]1CC[C@@]2(O)[C@H]3Cc4ccc(O)c5c4[C@@]2(CCN3CC2CC2)[C@H]1O5)c1ccc(C(F)(F)F)s1  Ki (OPRK1; ligand displacement, radioligand; cell membranes): 2.47 nM
Cc1nn(C2CC2)c(=O)c2nn(C)c(Cc3ccc(C(F)(F)F)c(C#N)c3)c12  IC50 (PFF0160c; enzyme activity, inhibitor): 200 nM
O=C(N[C@H]1CC[C@@]2(O)[C@H]3Cc4ccc(O)c5c4[C@@]2(CCN3CC2CC2)[C@H]1O5)c1ccc(F)s1  Ki (OPRK1; ligand displacement, radioligand; cell membranes): 2.2 nM
CCCCCc1cc(O)c2c(c1)OC(C)(C)c1ccc(C)cc1-2  Ki (CNR1; cell-free assay): 285 nM
